Measured values published in ChEMBL document CHEMBL3102784, “Salicylanilide diethyl phosphates: synthesis, antimicrobial activity and cytotoxicity” (Bioorg Med Chem, 2014).
pIC50: −log10 of the molar value. Converted amounts (≈) assume the structure as drawn. The source made the active and inactive calls. The calls are words filed in the database; no cut-off is given here.

What was measured:
Mycobacterium avium [1] = assay: Antimycobacterial activity against isoniazid, rifampicin, ethambutol and ofloxacin-resistant Mycobacterium avium My 330/88 after 21 days; format: functional; settings: My 330/88, 504 h
In short: (§1)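 Micromethod MIC in Šula's semisynthetic medium at 37 °C. Compounds added in DMSO at 1000 down to 0.032 µmol/L. Isoniazid standard in sterile water at 0.5–250 µmol/L. Inocula: H37Rv 10^3, M. avium 10^5, M. kansasii 10^4. Read at 14 and 21 d, plus 7 d for M. kansasii.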

Mycobacterium avium [2] = assay: Antimycobacterial activity against isoniazid, rifampicin, ethambutol and ofloxacin-resistant Mycobacterium avium My 330/88 after 14 days; format: functional; settings: My 330/88, 336 h; in short: as §1
[3] = tested on: Mycobacterium tuberculosis; assay: Antimycobacterial activity against Mycobacterium tuberculosis H37Rv My 331/88 after 21 days; format: functional; settings: H37Rv My 331/88, 504 h; in short: as §1
[4] = tested on: Mycobacterium tuberculosis; assay: Antimycobacterial activity against Mycobacterium tuberculosis H37Rv My 331/88 after 14 days; format: functional; settings: H37Rv My 331/88, 336 h; in short: as §1
[5] = tested on: Trichophyton mentagrophytes; assay: Antifungal activity against Trichophyton mentagrophytes 445 after 120 hrs by broth microdilution method; format: functional; settings: Trichophyton mentagrophytes, 445, 120 h
In short: (§2)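 Filamentous dermatophyte tested by broth microdilution in RPMI 1640 with glutamine, fluconazole as reference. Value expressed as IC50 relative to growth control. Read at 72 and 120 h.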

[6] = tested on: Trichophyton mentagrophytes; assay: Antifungal activity against Trichophyton mentagrophytes 445 after 72 hrs by broth microdilution method; format: functional; settings: Trichophyton mentagrophytes, 445, 72 h; in short: as §2
Lichtheimia corymbifera [7] = assay: Antifungal activity against Absidia corymbifera 272 after 48 hrs by broth microdilution method; format: functional; settings: Lichtheimia corymbifera, 272, 48 h
In short: (§3)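 Broth microdilution in RPMI 1640 with glutamine, fluconazole as reference. For yeasts, MIC is ≥80% growth reduction (IC80) versus control. For filamentous fungi, the value is expressed as IC50. Readings at 24 and 48 h.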

Lichtheimia corymbifera [8] = assay: Antifungal activity against Absidia corymbifera 272 after 24 hrs by broth microdilution method; format: functional; settings: Lichtheimia corymbifera, 272, 24 h; in short: as §3
Aspergillus fumigatus [9] = assay: Antifungal activity against Aspergillus fumigatus 231 after 48 hrs by broth microdilution method; format: functional; settings: Aspergillus fumigatus, 231, 48 h; in short: as §3
Aspergillus fumigatus [10] = assay: Antifungal activity against Aspergillus fumigatus 231 after 24 hrs by broth microdilution method; format: functional; settings: Aspergillus fumigatus, 231, 24 h; in short: as §3
Trichosporon asahii [11] = assay: Antifungal activity against Trichosporon asahii 1188 after 48 hrs by broth microdilution method; format: functional; settings: Trichosporon asahii, 1188, 48 h; in short: as §3
Trichosporon asahii [12] = assay: Antifungal activity against Trichosporon asahii 1188 after 24 hrs by broth microdilution method; format: functional; settings: Trichosporon asahii, 1188, 24 h; in short: as §3
Pichia kudriavzevii [13] = assay: Antifungal activity against Candida krusei E28 after 48 hrs by broth microdilution method; format: functional; settings: E28, 48 h; in short: as §3
Pichia kudriavzevii [14] = assay: Antifungal activity against Candida krusei E28 after 24 hrs by broth microdilution method; format: functional; settings: E28, 24 h; in short: as §3
Candida albicans [15] = assay: Antifungal activity against Candida albicans ATCC 44859 after 48 hrs by broth microdilution method; format: functional; settings: ATCC 44859, 48 h; in short: as §3
Candida albicans [16] = assay: Antifungal activity against Candida albicans ATCC 44859 after 24 hrs by broth microdilution method; format: functional; settings: ATCC 44859, 24 h; in short: as §3
Nakaseomyces glabratus = assay: Antifungal activity against Candida glabrata 20/I at 500 micromol/L after 24 to 48 hrs by broth microdilution method; format: functional, organism-based; in short: as §3
Candida tropicalis = assay: Antifungal activity against Candida tropicalis 156 at 500 micromol/L after 24 to 48 hrs by broth microdilution method; format: functional, organism-based; in short: as §3
Pseudomonas aeruginosa = assay: Antibacterial activity against Pseudomonas aeruginosa CCM 1961 at 500 micromol/L after 24 to 48 hrs by broth microdilution method; format: functional, organism-based
In short: (§4)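 Broth microdilution in Mueller–Hinton broth, compounds dissolved in DMSO, tested over a dilution series from 500 downward. MIC taken as ≥95% growth reduction (IC95) versus drug-free control. Benzylpenicillin comparator. Readings at 24 and 48 h.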

Klebsiella pneumoniae [17] = assay: Antibacterial activity against ESBL-positive Klebsiella pneumoniae J 14368/08 at 500 micromol/L after 24 to 48 hrs by broth microdilution method; format: functional, organism-based; in short: as §4
Klebsiella pneumoniae [18] = assay: Antibacterial activity against Klebsiella pneumoniae D 11750/08 at 500 micromol/L after 24 to 48 hrs by broth microdilution method; format: functional, organism-based; in short: as §4
Escherichia coli = assay: Antibacterial activity against Escherichia coli CCM 4517 at 500 micromol/L after 24 to 48 hrs by broth microdilution method; format: functional, organism-based; in short: as §4
Enterococcus sp. = assay: Antibacterial activity against Enterococcus sp. J 14365/08 at 500 micromol/L after 24 to 48 hrs by broth microdilution method; format: functional, organism-based; in short: as §4
[19] = tested on: Staphylococcus epidermidis; assay: Antibacterial activity against Staphylococcus epidermidis H 6966/08 after 48 hrs by broth microdilution method; format: functional; settings: H 6966/08, 48 h; in short: as §4
[20] = tested on: Staphylococcus epidermidis; assay: Antibacterial activity against Staphylococcus epidermidis H 6966/08 after 24 hrs by broth microdilution method; format: functional; settings: H 6966/08, 24 h; in short: as §4
Staphylococcus aureus [21] = assay: Antibacterial activity against methicillin-resistant Staphylococcus aureus H 5996/08 after 48 hrs by broth microdilution method; format: functional; settings: H 5996/08, 48 h; in short: as §4
Staphylococcus aureus [22] = assay: Antibacterial activity against methicillin-resistant Staphylococcus aureus H 5996/08 after 24 hrs by broth microdilution method; format: functional; settings: H 5996/08, 24 h; in short: as §4
Staphylococcus aureus [23] = assay: Antibacterial activity against Staphylococcus aureus CCM 4516/08 after 48 hrs by broth microdilution method; format: functional; settings: CCM 4516/08, 48 h; in short: as §4
Staphylococcus aureus [24] = assay: Antibacterial activity against Staphylococcus aureus CCM 4516/08 after 24 hrs by broth microdilution method; format: functional; settings: CCM 4516/08, 24 h; in short: as §4
Mycobacterium kansasii [25] = assay: Antimycobacterial activity against Mycobacterium kansasii 6509/96 after 21 days; format: functional; settings: 6509/96, 504 h; in short: as §1
Mycobacterium kansasii [26] = assay: Antimycobacterial activity against Mycobacterium kansasii 6509/96 after 14 days; format: functional; settings: 6509/96, 336 h; in short: as §1
Mycobacterium kansasii [27] = assay: Antimycobacterial activity against Mycobacterium kansasii 6509/96 after 7 days; format: functional; settings: 6509/96, 168 h; in short: as §1
Mycobacterium kansasii [28] = assay: Antimycobacterial activity against Mycobacterium kansasii My 235/80 after 21 days; format: functional; settings: My 235/80, 504 h; in short: as §1
Mycobacterium kansasii [29] = assay: Antimycobacterial activity against Mycobacterium kansasii My 235/80 after 14 days; format: functional; settings: My 235/80, 336 h; in short: as §1
HepG2 = assay: Cytotoxicity against human HepG2 cells after 24 hrs by CellTiter assay; format: cell-based; settings: HepG2, 24 h
In short: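 HepG2 cells (passage 27–33) in MEM with 10% FBS, L-glutamine and NEAA, seeded at 1×10^4 per well. Treated next day with compounds at 0.1–100 µM (or 0.1–25 µmol/L), triplicates, <1% DMSO, for 24 h at 37 °C, 5% CO2. MTS reagent added for 2 h, absorbance read at 490 nm. IC50 taken against untreated (100%) and 10% DMSO (0%) controls.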

Mycobacterium kansasii [30] = assay: Antimycobacterial activity against Mycobacterium kansasii My 235/80 after 7 days; format: functional; settings: My 235/80, 168 h; in short: as §1

Row | Compound | MIC (Mycobacterium avium [1]) | MIC (Mycobacterium avium [2]) | MIC [3] | MIC [4] | MIC50 [5] | MIC50 [6] | MIC50 (Lichtheimia corymbifera [7]) | MIC50 (Lichtheimia corymbifera [8]) | MIC50 (Aspergillus fumigatus [9]) | MIC50 (Aspergillus fumigatus [10]) | MIC80 (Trichosporon asahii [11]) | MIC80 (Trichosporon asahii [12]) | MIC80 (Pichia kudriavzevii [13]) | MIC80 (Pichia kudriavzevii [14]) | MIC80 (Candida albicans [15]) | MIC80 (Candida albicans [16]) | Activity (Nakaseomyces glabratus) | Activity (Candida tropicalis) | Activity (Pseudomonas aeruginosa) | Activity (Klebsiella pneumoniae [17]) | other results
1 | CCOP(=O)(OCC)Oc1ccc(Cl)cc1C(=O)Nc1cccc(C(F)(F)F)c1 | 16 µM (≈ 7.23 µg/mL) | 16 µM (≈ 7.23 µg/mL) | 2 µM (≈ 0.904 µg/mL) | 2 µM (≈ 0.904 µg/mL) | > 500 µM | > 500 µM | > 500 µM | > 500 µM | > 500 µM | > 500 µM | > 500 µM | > 500 µM | > 500 µM | > 500 µM | > 500 µM | > 500 µM | inactive | inactive | inactive | inactive | Activity (Klebsiella pneumoniae [18]): inactive; Activity (Escherichia coli): inactive; Activity (Enterococcus sp.): inactive; MIC95 [19]: > 500 µM; MIC95 [20]: 250 µM (≈ 113 µg/mL); MIC95 (Staphylococcus aureus [21]): 500 µM (≈ 226 µg/mL); MIC95 (Staphylococcus aureus [22]): 500 µM (≈ 226 µg/mL); MIC95 (Staphylococcus aureus [23]): > 500 µM; MIC95 (Staphylococcus aureus [24]): > 500 µM; MIC (Mycobacterium kansasii [25]): 8 µM (≈ 3.61 µg/mL); MIC (Mycobacterium kansasii [26]): 8 µM (≈ 3.61 µg/mL); MIC (Mycobacterium kansasii [27]): 8 µM (≈ 3.61 µg/mL); MIC (Mycobacterium kansasii [28]): 8 µM (≈ 3.61 µg/mL); MIC (Mycobacterium kansasii [29]): 8 µM (≈ 3.61 µg/mL); pIC50 (HepG2): 5.25; MIC (Mycobacterium kansasii [30]): 8 µM (≈ 3.61 µg/mL)
2 | CCOP(=O)(OCC)Oc1ccc(Br)cc1C(=O)Nc1ccc(C(F)(F)F)cc1 | 8 µM (≈ 3.97 µg/mL) | 8 µM (≈ 3.97 µg/mL) | 1 µM (≈ 0.496 µg/mL) | 1 µM (≈ 0.496 µg/mL) | 250 µM (≈ 124 µg/mL) | 250 µM (≈ 124 µg/mL) | > 500 µM | > 500 µM | > 500 µM | > 500 µM | > 500 µM | > 500 µM | > 500 µM | > 500 µM | > 500 µM | > 500 µM | inactive | inactive | inactive | inactive | Activity (Klebsiella pneumoniae [18]): inactive; Activity (Escherichia coli): inactive; Activity (Enterococcus sp.): inactive; MIC95 [19]: 15.6 µM (≈ 7.75 µg/mL); MIC95 [20]: 7.81 µM (≈ 3.88 µg/mL); MIC95 (Staphylococcus aureus [21]): 15.6 µM (≈ 7.75 µg/mL); MIC95 (Staphylococcus aureus [22]): 15.6 µM (≈ 7.75 µg/mL); MIC95 (Staphylococcus aureus [23]): 31.2 µM (≈ 15.5 µg/mL); MIC95 (Staphylococcus aureus [24]): 15.6 µM (≈ 7.75 µg/mL); MIC (Mycobacterium kansasii [25]): 2 µM (≈ 0.992 µg/mL); MIC (Mycobacterium kansasii [26]): 2 µM (≈ 0.992 µg/mL); MIC (Mycobacterium kansasii [27]): 2 µM (≈ 0.992 µg/mL); MIC (Mycobacterium kansasii [28]): 2 µM (≈ 0.992 µg/mL); MIC (Mycobacterium kansasii [29]): 2 µM (≈ 0.992 µg/mL); pIC50 (HepG2): 5.74; MIC (Mycobacterium kansasii [30]): 1 µM (≈ 0.496 µg/mL)
